Published values from different studies.
Lines come from different studies, so protocols differ.
Target: Dual specificity protein kinase TTK (TTK, Homo sapiens, UniProt P33981)
Sequence (P33981 1-857, as in one of the studies): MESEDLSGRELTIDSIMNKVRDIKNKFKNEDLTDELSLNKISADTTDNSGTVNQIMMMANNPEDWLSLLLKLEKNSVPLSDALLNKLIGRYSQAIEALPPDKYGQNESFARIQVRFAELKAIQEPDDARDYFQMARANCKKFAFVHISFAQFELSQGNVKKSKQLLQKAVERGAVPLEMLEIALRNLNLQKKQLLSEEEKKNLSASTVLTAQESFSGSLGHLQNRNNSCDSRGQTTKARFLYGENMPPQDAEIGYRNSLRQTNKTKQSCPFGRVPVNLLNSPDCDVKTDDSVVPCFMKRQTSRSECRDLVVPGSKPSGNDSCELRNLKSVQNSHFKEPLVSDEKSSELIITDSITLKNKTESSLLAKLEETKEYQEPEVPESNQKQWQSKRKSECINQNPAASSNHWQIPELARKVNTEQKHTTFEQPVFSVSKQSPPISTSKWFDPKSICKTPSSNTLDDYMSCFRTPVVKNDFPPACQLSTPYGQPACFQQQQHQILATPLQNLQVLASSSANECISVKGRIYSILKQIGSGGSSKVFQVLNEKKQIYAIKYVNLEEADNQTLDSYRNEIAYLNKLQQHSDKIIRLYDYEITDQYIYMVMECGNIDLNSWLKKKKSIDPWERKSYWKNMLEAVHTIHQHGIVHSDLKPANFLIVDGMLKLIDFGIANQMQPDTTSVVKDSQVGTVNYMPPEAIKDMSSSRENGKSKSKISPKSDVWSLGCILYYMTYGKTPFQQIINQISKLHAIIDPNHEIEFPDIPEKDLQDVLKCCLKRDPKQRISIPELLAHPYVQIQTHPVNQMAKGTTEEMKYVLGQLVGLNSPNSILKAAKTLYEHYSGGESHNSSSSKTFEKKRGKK

| SMILES | observed | method | tested at | remaining binding [%] |
| --- | --- | --- | --- | --- |
| O=C(c1ccc(Nc2ncc(Cl)c(-c3ccc(Cl)s3)n2)cc1)N1CCC(N2CCCC2)CC1 | binding | competition with immobilised ligand | 1 µM | 26 |
| C=CC(=O)N1CCC(C(=O)NCC(=O)N2CCN(c3nc(-c4cnc(N)nc4C(F)F)nc(N4CCOCC4)n3)CC2)CC1 | binding | competition with immobilised ligand | 1 µM | 92 |
| CNC(=O)[C@@H]1CC[C@@H](n2c(-c3ccc4cnccc4c3)nc3ccc(C(=O)NCc4cccc(C(N)=O)c4)cc32)C1 | binding | competition with immobilised ligand | 1 µM | 100 |
| CN(C)c1nccc(-c2cnc3ncccn23)n1 | binding |  | 1 µM | 74 |
| O=C(Nc1c[nH]nc1C(=O)NC1CCNCC1)c1cc(F)cc(F)c1 | binding | competition with immobilised ligand | 1 µM | 100 |
| CO[C@@H](C)c1c(Nc2ccc([C@H](N(C)C(=O)C3CCS(=O)(=O)CC3)C(F)(F)F)cc2)cnc2cc(Cl)nn12 | cell-free assay | competition with immobilised ligand | 1 µM | 77 |
| CN(C)c1ncc(F)c(-c2cnn3ncccc23)n1 | binding |  | 1 µM | 66 |
| COc1cnc(Nc2cccc(S(N)(=O)=O)c2)nc1N1CCN(c2ccccc2)C(=O)C1 | binding | competition with immobilised ligand | 1 µM | 77 |
| N[C@@H]1CCN(c2nccc(-c3cnn4ncccc34)n2)C1 | binding |  | 1 µM | 100 |
| CCCCN(CCCC)C(=O)CN1C[C@H](c2cc(OC)c3c(c2)OCO3)[C@@H](C(=O)O)[C@@H]1CC(C)(C)CCC | cell-free assay | competition with immobilised ligand | 1 µM | 100 |
| C[C@@H](c1ccc(-n2cnc3c(N)ncnc32)cc1)N1CCc2nn(C)c(Cc3ccccc3)c2C1=O | binding | competition with immobilised ligand | 0.1 µM | 85 |
| CCOC(=O)c1cc2cc(-c3cc(C(=O)NCc4ccc(C(=O)O)cc4)nn3C)ccc2[nH]1 | cell-free assay | competition with immobilised ligand | 0.1 µM | 93 |
| Cc1cnc(Nc2ccc(C(=O)N3CCC(N4CCCC4)CC3)cc2)nc1-c1cc2ccccc2s1 | binding | competition with immobilised ligand | 1 µM | 26 |
| CSc1cccnc1N1CCN(Cc2nc3ccccc3[nH]2)CC1 | cell-free assay | competition with immobilised ligand | 1 µM | 98 |
| C[C@@H]1CCN(c2nccc(-c3cnn4ncccc34)n2)C1 | binding |  | 1 µM | 46 |
| NS(=O)(=O)c1cc(NC(=O)Cc2ccccc2)ccc1Oc1cccc(Cl)c1 | cell-free assay | competition with immobilised ligand | 1 µM | 91 |
| CN(c1nccc(-c2cnn3ncccc23)n1)C1CC1 | binding |  | 1 µM | 69 |
| O=C(c1ccc(Nc2ncc(Cl)c(-c3cc4ccccc4s3)n2)cc1)N1CCC(N2CCCC2)CC1 | binding | competition with immobilised ligand | 1 µM | 41 |
| CN(C)c1nccc(-c2cnn3ncccc23)n1 | binding |  | 1 µM | 100 |
| COc1ccc2c(c1)O[C@H](c1ccc(OC)c(OC)c1)C[C@@H]2NC(=O)C1(c2ccc3c(c2)OC(F)(F)O3)CC1 | cell-free assay | competition with immobilised ligand | 1 µM | 100 |
